Data reported in ChEMBL document CHEMBL1158566, “The bisnaphthalimides as new active lead compounds against Plasmodium falciparum” (Bioorg Med Chem, 2010).
The source made the active and inactive calls. No cut-off for these calls is given here.

Key:
Plasmodium falciparum [1] = assay: Antiplasmodial activity against chloroquine-sensitive Plasmodium falciparum 3D7 assessed as parasite-specific LDH release after 72 hrs by Malstat assay; format: functional, organism-based; settings: 3D7, 72 h
Summary of the method: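 Synchronized 3D7 ring stages seeded at 1% parasitemia with compound (in H2O or DMSO) across 10 pM–100 µM. DMSO 0.5% served as negative control. Cultured 72 h in triplicate, then viability read as Plasmodium lactate dehydrogenase activity (Malstat). Each compound run two to four times. IC50 and standard deviation calculated.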

[2] = Cytotoxicity against mouse J774.1 cells after 48 hrs by alamar blue satining; format: cell-based; settings: J774.1, 48 h
Summary of the method: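 J774.1 macrophages at 1×10^5 cells/mL in phenol-red-free RPMI (10% FCS, 2 mM glutamine, 10 mM Hepes pH 7.2, 50 µM 2-mercaptoethanol, antibiotics) with increasing compound concentrations, 24 h at 37 °C, 5% CO2. AlamarBlue added to 10%, further 24 and 48 h incubation. Absorbance read at 540 nm against 630 nm reference. Final DMSO ≤1%, duplicates.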

Plasmodium falciparum [3] = assay: Antiplasmodial activity against chloroquine-resistant Plasmodium falciparum Dd2 assessed as parasite-specific LDH release after 72 hrs by Malstat assay; format: functional, organism-based; settings: Dd2, 72 h
Summary of the method: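 P. falciparum asexual blood stages: synchronized ring-stage cultures at 1% parasitemia, exposed to compounds (in water or DMSO) over 10 pM–100 µM for 72 h in triplicate. 0.5% DMSO served as negative control. Viability was read as parasite lactate dehydrogenase activity (Malstat). Each compound was run two to four times, and IC50 with standard deviation was calculated.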

Plasmodium falciparum [4] = assay: Antiplasmodial activity against blood stage forms of chloroquine-sensitive Plasmodium falciparum 3D7 assessed as dysfunctional intracellular membrane biosynthesis at IC50 after 72 hrs by electron microscopy; format: functional, organism-based
Summary of the method: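 Blood-stage P. falciparum cultured in vitro, exposed 72 h to compound or to 0.5 vol % DMSO control. Fixed in 1% glutaraldehyde/4% paraformaldehyde in PBS, post-fixed in 1% OsO4/1.5% K3[Fe(CN)6], uranyl acetate stained, ethanol-dehydrated and Epon-embedded. Ultrathin sections post-stained with 1% uranyl acetate and examined by transmission EM for intracellular membrane whirls.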

Row | SMILES | IC50 (Plasmodium falciparum [1]) [µM] | IC50 [2] [µM] | IC50 (Plasmodium falciparum [3]) [µM] | Activity (Plasmodium falciparum [4])
1 | C[N+](C)(CCCCCCCCC[N+](C)(C)CCCN1C(=O)c2cccc3cccc(c23)C1=O)CCCN1C(=O)c2cccc3cccc(c23)C1=O | 0.06 | > 100 | – | –
2 | C[N+](C)(CCCCCCCC[N+](C)(C)CCCN1C(=O)c2cccc3cccc(c23)C1=O)CCCN1C(=O)c2cccc3cccc(c23)C1=O | 0.064 | > 100 | – | –
3 | C[N+](C)(CCCCCCCCCC[N+](C)(C)CCCN1C(=O)c2cccc3cccc(c23)C1=O)CCCN1C(=O)c2cccc3cccc(c23)C1=O | 0.145 | > 100 | – | –
4 | C[N+](C)(C)CCCCCCCCCC[N+](C)(C)C [DECAMETHONIUM BROMIDE] | 0.911 | > 100 | – | –
5 | CCC[N+](C)(C)CC(C)(C)CN1C(=O)c2cccc3cccc(c23)C1=O | 9.81 | > 100 | 8.11 | –
6 | C[N+](C)(C)CCCCCC[N+](C)(C)C [HEXAMETHONIUM BROMIDE] | > 100 | > 100 | – | –
7 | CC(C)(CN1C(=O)c2cccc3c(N)ccc(c23)C1=O)C[N+](C)(C)CCCCCC[N+](C)(C)CC(C)(C)CN1C(=O)c2cccc3c(N)ccc(c23)C1=O | 6.76 | > 100 | 7.39 | –
8 | C[N+](C)(CCCCCCC[N+](C)(C)CCCN1C(=O)c2cccc3cccc(c23)C1=O)CCCN1C(=O)c2cccc3cccc(c23)C1=O | 0.51 | > 100 | – | –
9 | CC(C)(CN1C(=O)c2cccc3cccc(c23)C1=O)C[N+](C)(C)CCCCCCBr | 0.43 | > 100 | 0.89 | –
10 | C[N+](C)(C)CCCCCCCCCCCC[N+](C)(C)C | 0.395 | > 100 | – | –
11 | C[N+](C)(CCCN1C(=O)c2cccc3cccc(c23)C1=O)CCC[N+](C)(C)CCCN1C(=O)c2cccc3cccc(c23)C1=O | > 100 | > 100 | – | –
12 | C[N+](C)(CCCCCC[N+](C)(C)CCCN1C(=O)c2cccc3cccc(c23)C1=O)CCCN1C(=O)c2cccc3cccc(c23)C1=O | 7.99 | > 100 | – | –

The next lines start with results.

Row | IC50 (Plasmodium falciparum [1]) [µM] | SMILES | IC50 [2] [µM] | IC50 (Plasmodium falciparum [3]) [µM] | Activity (Plasmodium falciparum [4])
13 | > 100 | C[N+](C)(CCCC[N+](C)(C)CCCN1C(=O)c2cccc3cccc(c23)C1=O)CCCN1C(=O)c2cccc3cccc(c23)C1=O | > 100 | – | –
14 | 0.8 | CC(C)(CN1C(=O)c2cccc3cccc(c23)C1=O)C[N+](C)(C)CCCCCC[N+](C)(C)CC(C)(C)CN1C(=O)c2cccc3cccc(c23)C1=O | > 100 | – | –
15 | 0.17 | C[N+](C)(CCCCCCCCCCC[N+](C)(C)CCCN1C(=O)c2cccc3cccc(c23)C1=O)CCCN1C(=O)c2cccc3cccc(c23)C1=O | > 100 | – | –
16 | 0.219 | C[N+](C)(CCCCCCCCCCCC[N+](C)(C)CCCN1C(=O)c2cccc3cccc(c23)C1=O)CCCN1C(=O)c2cccc3cccc(c23)C1=O | > 100 | – | –
17 | 3.48 | CC(C)(CN1C(=O)c2cccc3c([N+](=O)[O-])ccc(c23)C1=O)C[N+](C)(C)CCCCCC[N+](C)(C)CC(C)(C)CN1C(=O)c2cccc3c([N+](=O)[O-])ccc(c23)C1=O | > 100 | – | –
18 | 0.4 | CC(C)(CN1C(=O)c2cccc3cccc(c23)C1=O)C[N+](C)(C)CCCCCC[N+](C)(C)CCCN1C(=O)c2cccc3cccc(c23)C1=O | > 100 | – | Active
19 | 0.66 | CC(C)(CN1C(=O)c2cccc3cc([N+](=O)[O-])cc(c23)C1=O)C[N+](C)(C)CCCCCC[N+](C)(C)CC(C)(C)CN1C(=O)c2cccc3cc([N+](=O)[O-])cc(c23)C1=O | > 100 | – | Active
20 | > 100 | CN(C)CCCN1C(=O)c2cccc3cccc(c23)C1=O | > 100 | – | –
21 | 22.6 | CC(C)(CN1C(=O)c2cccc3cc(N)cc(c23)C1=O)C[N+](C)(C)CCCCCC[N+](C)(C)CC(C)(C)CN1C(=O)c2cccc3cc(N)cc(c23)C1=O | > 100 | – | –
22 | > 100 | C[N+](C)(CCCCC[N+](C)(C)CCCN1C(=O)c2cccc3cccc(c23)C1=O)CCCN1C(=O)c2cccc3cccc(c23)C1=O | > 100 | – | –
